Reference: ChEMBL document CHEMBL4480390, “Cink4T, a quinazolinone-based dual inhibitor of Cdk4 and tubulin polymerization, identified via ligand-based virtual screening, for efficient anticancer therapy” (Eur J Med Chem, 2019)
The source made the active and inactive calls. The rule behind the calls is not given here.

Experiments:
[1] = target: Cyclin-dependent kinase 4/cyclin D1 (Homo sapiens) (UniProt P11802+P24385); assay: Inhibition of recombinant human N-terminal GST-tagged CDK4 (S4 to E303 residues)/Cyclin D1 (Q4 to I295 residues) expressed in sf9 cells at 10 uM using RBCTF as substrate measured after 1 hr by ADP-glo luminescence assay relative to control
T47D = assay: cells; settings: Homo sapiens, 72 h
[2] = target: CDK9/cyclin T1 (Homo sapiens) (UniProt O60563+P50750); assay: Inhibition of N-terminal GST-HIS6 fusion protein tagged human full length CDK9 (M1 to F372 residues)/N-terminal HIS6-fused human Cyclin-T1 (M1 to K726 residues) expressed in Sf9 cells at 10 uM using RBCTF as substrate measured after 1 hr by ADP-glo luminescence assay relative to control
Procedure, shortened: (§1)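 ADP-Glo kinase assay with 200 ng Cdk-cyclin enzyme, ATP (125 µM in 2.5x mix) and 25 µg substrate (RBCTF or RBER-CHKtide, per Cdk). Buffer: Tris, MgCl2, BSA, DTT, MnCl2 cofactor, DMSO. Reaction 1 h at 21°C; ADP-Glo 40 min, then detection reagent 40 min. Luminescence read. IC50 by 4-parameter fit; three independent experiments.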

[3] = target: Cyclin-dependent kinase 1/cyclin B1 (Homo sapiens, UniProt P06493); assay: Inhibition of recombinant human N-terminal GST/His6-tagged CDK1 (M1 to M297 residues)/CyclinB1 (M1 to V433 residues) expressed in Sf9 insect cells using RBCTF as substrate measured after 1 hr by ADP-glo luminescence assay
CDK6/cyclin D1 = CDK6/cyclin D1 (Homo sapiens, UniProt Q00534); assay: Inhibition of CDK6/cyclin D1 (unknown origin) using RBER-CHKtide as substrate measured after 1 hr by ADP-glo luminescence assay; type: protein-complex assay; procedure, shortened: as §1
CDK9/cyclin T1 = CDK9/cyclin T1 (Homo sapiens, UniProt P50750); assay: Inhibition of N-terminal GST-HIS6 fusion protein tagged human full length CDK9 (M1 to F372 residues)/N-terminal HIS6-fused human Cyclin-T1 (M1 to K726 residues) expressed in Sf9 cells using RBCTF as substrate measured after 1 hr by ADP-glo luminescence assay
Calu-1 = assay: cells; settings: Homo sapiens, Calu-1, 72 h
Cytochrome P450 1A2 = target: T1, Cytochrome P450 1A2 (Homo sapiens, UniProt P05177); assay: Inhibition of recombinant human CYP1A2 expressed in baker's yeast-derived microsomes using 3-cyano-7-ethoxycoumarin as substrate by fluorescence assay; type: ADME
T1 sequence (P05177 whole entry): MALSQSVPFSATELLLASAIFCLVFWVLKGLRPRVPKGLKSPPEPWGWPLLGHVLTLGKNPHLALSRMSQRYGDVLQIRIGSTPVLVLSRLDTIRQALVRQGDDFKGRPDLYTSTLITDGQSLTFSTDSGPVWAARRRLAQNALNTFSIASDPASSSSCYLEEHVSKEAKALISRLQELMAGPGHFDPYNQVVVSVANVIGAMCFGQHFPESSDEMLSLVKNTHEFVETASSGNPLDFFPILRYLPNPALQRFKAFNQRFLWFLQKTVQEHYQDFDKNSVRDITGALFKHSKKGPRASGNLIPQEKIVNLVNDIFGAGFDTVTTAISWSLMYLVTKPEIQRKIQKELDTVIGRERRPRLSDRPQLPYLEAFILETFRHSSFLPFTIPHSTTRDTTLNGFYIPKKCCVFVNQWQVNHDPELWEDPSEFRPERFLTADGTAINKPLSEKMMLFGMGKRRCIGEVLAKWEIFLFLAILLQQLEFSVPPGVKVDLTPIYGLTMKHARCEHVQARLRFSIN

A549 = assay: cells; settings: Homo sapiens, A549, 72 h
Cytochrome P450 1A1 = target: T2, Cytochrome P450 1A1 (Homo sapiens, UniProt P04798); assay: Inhibition of recombinant human CYP1A1 expressed in baker's yeast-derived microsomes using 7-ethoxyresorufin as substrate by fluorescence assay; type: ADME
T2 sequence (P04798 whole entry): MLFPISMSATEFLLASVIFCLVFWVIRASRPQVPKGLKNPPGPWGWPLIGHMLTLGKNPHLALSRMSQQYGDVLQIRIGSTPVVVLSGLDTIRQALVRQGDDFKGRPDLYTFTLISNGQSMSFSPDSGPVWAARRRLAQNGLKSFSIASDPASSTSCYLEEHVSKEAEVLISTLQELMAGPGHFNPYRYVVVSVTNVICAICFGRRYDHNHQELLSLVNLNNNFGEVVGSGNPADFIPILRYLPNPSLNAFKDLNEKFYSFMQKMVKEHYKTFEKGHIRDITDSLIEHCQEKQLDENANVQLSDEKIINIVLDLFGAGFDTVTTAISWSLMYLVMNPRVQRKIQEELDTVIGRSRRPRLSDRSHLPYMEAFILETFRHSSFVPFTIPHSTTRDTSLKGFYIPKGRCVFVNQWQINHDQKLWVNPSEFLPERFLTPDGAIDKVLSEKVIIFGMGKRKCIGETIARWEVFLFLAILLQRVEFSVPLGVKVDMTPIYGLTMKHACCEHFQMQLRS

Tubulin (Sus scrofa) = Tubulin (Sus scrofa) (UniProt P02554+P02550); assay: Inhibition of porcine tubulin polymerization at 5 uM incubated for 1 min by fluorescence based assay; type: protein assay
Procedure, shortened: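 Compounds added from 10x stocks in duplicate and warmed at 37°C ≤1 min. Ice-cold tubulin pre-mix then added. Fluorescent reporter read at ex 360/em 460 nm for 60 min. Paclitaxel served as enhancer control, CaCl2 as inhibitor control.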

[4] = target: Cyclin-dependent kinase 4/cyclin D1 (Homo sapiens, UniProt P11802); assay: Inhibition of recombinant human N-terminal GST-tagged CDK4 (S4 to E303 residues)/Cyclin D1 (Q4 to I295 residues) expressed in sf9 cells using RBCTF as substrate measured after 1 hr by ADP-glo luminescence assay
Procedure, shortened: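 ADP-Glo luminescence assay of Cdk4–cyclin D1 with RBCTF substrate, 200 ng enzyme, ATP 125 µM (2.5x working mix), Tris/MgCl2/BSA/DTT/MnCl2 buffer, 1 h at 21°C, then two 40-min reagent steps. IC50 from a four-parameter variable-slope sigmoidal fit of inhibition against concentration; mean ± SD from three independent experiments.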

CDK2/Cyclin A2 = CDK2/Cyclin A2 (Homo sapiens, UniProt P24941); assay: Inhibition of human full length N-terminal GST-fused CDK2 (M1 to L298 residues)/human full length Cyclin-A2 (M1 to L432 residues) expressed in Sf9 cells using histone H1 as substrate measured after 1 hr by ADP-glo luminescence assay
MDA-MB-468 = assay: cells; settings: Homo sapiens, MDA-MB-468, 72 h
Cytochrome P450 1B1 = target: T3, Cytochrome P450 1B1 (Homo sapiens, UniProt Q16678); assay: Inhibition of recombinant human CYP1B1 expressed in baker's yeast-derived microsomes using 7-ethoxyresorufin as substrate by fluorescence assay
T3 sequence (Q16678 whole entry): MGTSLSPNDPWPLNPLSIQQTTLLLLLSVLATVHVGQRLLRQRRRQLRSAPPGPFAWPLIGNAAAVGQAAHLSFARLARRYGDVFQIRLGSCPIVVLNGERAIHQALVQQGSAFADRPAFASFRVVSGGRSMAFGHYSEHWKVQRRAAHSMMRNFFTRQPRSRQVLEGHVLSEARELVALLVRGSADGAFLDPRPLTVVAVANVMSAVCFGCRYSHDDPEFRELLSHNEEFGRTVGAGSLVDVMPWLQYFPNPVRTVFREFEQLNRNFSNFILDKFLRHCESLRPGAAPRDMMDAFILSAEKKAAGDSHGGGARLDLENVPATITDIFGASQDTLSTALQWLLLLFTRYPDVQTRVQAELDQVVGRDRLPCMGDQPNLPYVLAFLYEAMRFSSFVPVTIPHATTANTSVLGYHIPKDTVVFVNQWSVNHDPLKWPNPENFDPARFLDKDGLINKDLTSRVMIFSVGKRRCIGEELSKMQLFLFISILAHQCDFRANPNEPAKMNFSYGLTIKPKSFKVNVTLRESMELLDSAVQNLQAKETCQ

SMILES | inhibition [1] [%] | also measured
COc1ccc(-c2nc3ccccc3c(=O)[nH]2)cc1OCc1ccc(F)cc1F | 45 | 
COc1ccc(-c2nc3ccccc3c(=O)[nH]2)cc1OCC(=O)Nc1ccc([N+](=O)[O-])cc1 | 1 | 
Cc1ccc(NC(=O)COc2ccc(-c3nc4ccccc4c(=O)[nH]3)cc2)cc1 | 5 | 
COc1cc(-c2nc3ccccc3c(=O)[nH]2)ccc1Oc1ccc(Cl)cc1Cl | 55 | 
COc1ccc(-c2nc3ccccc3c(=O)[nH]2)cc1OCC(=O)Nc1ccccc1 | 20 | 
COc1ccc(-c2nc3ccccc3c(=O)[nH]2)cc1OCC(=O)Nc1ccccc1Cl | 41 | 
COc1ccc(-c2nc3ccccc3c(=O)[nH]2)cc1O | 0 | 
CS(=O)(=O)Oc1ccc(-c2nc3ccccc3c(=O)[nH]2)cc1 | 42 | 
O=C(COc1ccc(-c2nc3ccccc3c(=O)[nH]2)cc1)Nc1ccccc1 | 45 | 
COc1cccc(NC(=O)COc2ccc(-c3nc4ccccc4c(=O)[nH]3)cc2OC)c1 | 16 | 
O=c1[nH]c(-c2ccc([N+](=O)[O-])cc2)nc2ccccc12 | 0 | 
COc1ccc(-c2nc3ccccc3c(=O)[nH]2)cc1OCC(=O)NC1CCCCC1 | 76 | EC50 (T47D): 8.2 µM; inhibition [2]: 8%; IC50 [3]: > 50 µM; IC50 (CDK6/cyclin D1): > 100 µM; IC50 (CDK9/cyclin T1): > 50 µM; EC50 (Calu-1): 9.8 µM; IC50 (Cytochrome P450 1A2): > 5 µM; EC50 (A549): 7.5 µM; IC50 (Cytochrome P450 1A1): > 5 µM; inhibition (Tubulin (Sus scrofa)): Active; IC50 [4]: 3.8 µM; IC50 (CDK2/Cyclin A2): > 100 µM; EC50 (MDA-MB-468): > 50 µM; IC50 (Cytochrome P450 1B1): > 5 µM
O=c1[nH]c(-c2ccc(OCc3ccc(F)cc3F)cc2)nc2ccccc12 | 30 | 
CCCCNC(=O)COc1ccc(-c2nc3ccccc3c(=O)[nH]2)cc1OC | 48 | 
COc1cc(-c2nc3ccccc3c(=O)[nH]2)ccc1OCC(=O)Nc1ccc(F)cc1 | 7 | 
COc1cc(-c2nc3ccccc3c(=O)[nH]2)ccc1OS(C)(=O)=O | 78 | EC50 (T47D): 8 µM; inhibition [2]: -5%; EC50 (Calu-1): 9 µM; EC50 (A549): 7 µM; inhibition (Tubulin (Sus scrofa)): Active; IC50 (CDK2/Cyclin A2): > 100 µM; EC50 (MDA-MB-468): > 50 µM
O=C(COc1ccc(-c2nc3ccccc3c(=O)[nH]2)cc1)Nc1ccc([N+](=O)[O-])cc1 | 26 | 
COc1cc(-c2nc3ccccc3c(=O)[nH]2)ccc1O | 39 | 
O=c1[nH]c(-c2ccc(O)cc2)nc2ccccc12 | 30 | 
COc1cccc(NC(=O)COc2cc(-c3nc4ccccc4c(=O)[nH]3)ccc2OC)c1 | 5 | 

SMILES | inhibition [1] [%] | also measured
C#CCOc1ccc(-c2nc3ccccc3c(=O)[nH]2)cc1OC | 38 | 
COc1ccc(NC(=O)COc2cc(-c3nc4ccccc4c(=O)[nH]3)ccc2OC)cc1 | 14 | 
COc1ccc(-c2nc3ccccc3c(=O)[nH]2)cc1OCC(=O)Nc1ccccc1C | -5 | 
O=c1[nH]c(-c2ccc(Oc3ccc(F)cc3)cc2)nc2ccccc12 | 30 | 
COc1ccccc1NC(=O)COc1cc(-c2nc3ccccc3c(=O)[nH]2)ccc1OC | 21 | 
CCOc1ccc(NC(=O)COc2ccc(-c3nc4ccccc4c(=O)[nH]3)cc2OC)cc1 | 0 | 
O=C(COc1ccc(-c2nc3ccccc3c(=O)[nH]2)cc1O)Nc1ccc(Cl)cc1 | 0 | 
COc1cc(-c2nc3ccccc3c(=O)[nH]2)ccc1OCc1ccc(F)cc1F | 36 | 
O=C(COc1ccc(-c2nc3ccccc3c(=O)[nH]2)cc1)NC1CCCCC1 | 20 | 
CC(=O)c1c(C)c2cnc(Nc3ccc(N4CCNCC4)cn3)nc2n(C2CCCC2)c1=O | 95 | inhibition [2]: -4%
O=c1[nH]c(-c2ccc(Br)cc2)nc2ccccc12 | 31 | 
O=C(COc1ccc(-c2nc3ccccc3c(=O)[nH]2)cc1)Nc1cccc2ccccc12 | 5 | 
O=c1[nH]c(-c2cccc(O)c2)nc2ccccc12 | -6 | 
Oc1nc(-c2cccnc2)nc2ccccc12 | 36 | 
COc1ccc(-c2nc3ccccc3c(=O)[nH]2)cc1Oc1ccc(F)cc1 | 46 | 
COc1ccccc1NC(=O)COc1ccc(-c2nc3ccccc3c(=O)[nH]2)cc1OC | 89 | EC50 (T47D): 4 µM; IC50 [3]: > 50 µM; IC50 (CDK6/cyclin D1): > 100 µM; IC50 (CDK9/cyclin T1): > 100 µM; EC50 (Calu-1): 6 µM; IC50 (Cytochrome P450 1A2): > 5 µM; EC50 (A549): 3 µM; IC50 (Cytochrome P450 1A1): > 5 µM; inhibition (Tubulin (Sus scrofa)): Active; IC50 [4]: 1.5 µM; IC50 (CDK2/Cyclin A2): > 50 µM; EC50 (MDA-MB-468): > 50 µM; IC50 (Cytochrome P450 1B1): > 5 µM
O=C(COc1ccc(-c2nc3ccccc3c(=O)[nH]2)cc1)Nc1ccc2ccccc2c1 | 0 | 
COc1ccc(NC(=O)COc2ccc(-c3nc4ccccc4c(=O)[nH]3)cc2OC)cc1 | 41 | 
CCOc1ccc(NC(=O)COc2cc(-c3nc4ccccc4c(=O)[nH]3)ccc2OC)cc1 | 3 | 
